Active and inactive are the calls of the source. No cut-off for these calls is given here.
Assays:
Oryctolagus cuniculus = species on record: Oryctolagus cuniculus; assay: Selectivity ratio of IC50 for chymotrypsin-like activity of rabbit 26s proteasome beta 5 subunit to IC50 for trypsin-like activity of rabbit 26s proteasome beta 2 subunit
Summary of the method: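 Purified rabbit-muscle 26S proteasome (final 3 µg/mL) preincubated 30 min with a range of inhibitor concentrations. […] Amc release read continuously for 30 min (ex 380/em 460 nm). Slopes expressed as % of mock; IC50 by four-parameter least-squares fit.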

[1] = biological target: Proteasome Macropain subunit (Homo sapiens) (UniProt P49721); assay: Selectivity ratio of IC50 for trypsin-like activity of proteasome in human RPMI-8226 cells to IC50 for trypsin-like activity of proteasome in human NCI-H929 cells; type: cell-based
[2] = Inhibition of trypsin-like activity of rabbit 26s proteasome beta 2 subunit assessed as hydrolysis of Ac-RLR-amc fluorogenic substrate preincubated for 30 mins followed by substrate addition measured for 30 mins by fluorescence plate reader analysis; parameters: species or system Oryctolagus cuniculus
Summary of the method: (§1)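 Purified rabbit-muscle 26S proteasome (final 3 µg/mL) preincubated 30 min with a range of inhibitor concentrations. Slopes expressed as % of mock; IC50 by four-parameter least-squares fit.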

[3] = biological target: T1, Proteasome Macropain subunit MB1 (Homo sapiens, UniProt P28074); assay: Inhibition of chymotrypsin-like activity of proteasome in human NCI-H929 cells after 6 hrs by proteasomeGlo assay; type: cell-based
T1 sequence (P28074 whole entry): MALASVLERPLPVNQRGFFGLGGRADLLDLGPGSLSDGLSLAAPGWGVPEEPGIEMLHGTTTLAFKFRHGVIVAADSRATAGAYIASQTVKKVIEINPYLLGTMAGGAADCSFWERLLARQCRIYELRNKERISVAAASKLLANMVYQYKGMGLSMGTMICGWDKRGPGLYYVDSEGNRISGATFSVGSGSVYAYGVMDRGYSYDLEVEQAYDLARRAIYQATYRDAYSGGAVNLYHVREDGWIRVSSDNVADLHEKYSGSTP
Summary of the method: (§2)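 Cells then pelleted, resuspended in PBS and mixed with site-specific luminogenic substrates in lysis/assay buffer. Mixing 3 min, then 17 min in the dark before luminescence, triplicate per substrate/point. Activity as % of mock; IC50 from a four-parameter nonlinear fit.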

[4] = Inhibition of chymotrypsin-like activity of rabbit 26s proteasome beta 5 subunit assessed as hydrolysis of Suc-LLVY-amc fluorogenic substrate preincubated for 30 mins followed by substrate addition measured for 30 mins by fluorescence plate reader analysis; parameters: species or system Oryctolagus cuniculus; summary of the method: as §1
[5] = biological target: T1, Proteasome Macropain subunit MB1; assay: Inhibition of chymotrypsin-like activity of proteasome in human RPMI-8226 cells after 6 hrs by proteasomeGlo assay; type: cell-based; summary of the method: as §2
[6] = Inhibition of caspase-like activity of rabbit 26s proteasome beta 1 subunit assessed as hydrolysis of Acn-LPnLD-amc fluorogenic substrate preincubated for 30 mins followed by substrate addition measured for 30 mins by fluorescence plate reader analysis; parameters: species or system Oryctolagus cuniculus; summary of the method: as §1
[7] = Inhibition of chymotrypsin-like activity of yeast 20s proteasome beta 5 subunit assessed as hydrolysis of Suc-LLVY-amc fluorogenic substrate after 15 mins by fluorescence spectrophotometry; parameters: species or system Saccharomyces cerevisiae
NCI-H929 [8] = assay: Inhibition of cathepsin in human NCI-H929 cells assessed as hydrolysis of Z-FR-amc fluorogenic substrate after 6 hrs; type: cell-based
Summary of the method: (§3)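 NCI-H929 cells treated 6 h, washed and permeabilized on ice with 0.05% digitonin in Tris pH 7.5 sucrose buffer. Cytosol removed by centrifugation, then the pellet lysed in Bis-Tris pH 5.5/CHAPS buffer. Protein-normalized extract added to 40 µM Z-FR-amc in phosphate pH 6.0, EDTA, DTT. Fluorescence read continuously for 30 min; rate from slopes.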

[9] = biological target: Proteasome Macropain subunit (Homo sapiens) (UniProt P49721); assay: Inhibition of trypsin-like activity of proteasome beta 2 subunit in HEK-293T cell lysates after 1 hr by SDS-PAGE analysis
Summary of the method: (§4)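 Then 1 h at 37 °C with BODIPY-TMR-Ahx3L3-vs or BODIPY-TMR-epoxomicin (0.5 µM). Samples run on 12.5% SDS-PAGE; β2/β5 band fluorescence taken relative to mock. Three independent experiments; IC50 fitted.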

[10] = biological target: T1, Proteasome Macropain subunit MB1; assay: Inhibition of chymotrypsin-like activity of proteasome beta 5 subunit in HEK-293T cell lysates using BODIPY-BODIPY-TMR-epoxomicin as probe after 1 hr by SDS-PAGE analysis
Summary of the method: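 Then 1 h at 37 °C with BODIPY-TMR-Ahx3L3-vs or BODIPY-TMR-epoxomicin (0.5 µM). Three independent experiments; IC50 fitted.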

Homo sapiens = species on record: Homo sapiens; assay: Selectivity ratio of IC50 for chymotrypsin-like activity of human proteasome beta 5 subunit to IC50 for trypsin-like activity of human proteasome beta 2 subunit
NCI-H929 [11] = assay: Partial inhibition of cathepsin in human NCI-H929 cells assessed as hydrolysis of Z-FR-amc fluorogenic substrate after 6 hrs; type: cell-based; summary of the method: as §3
RPMI-8226 [12] = assay: Sensitization of human RPMI8226 cells to Carfilzomib assessed as cell viability at 10 uM after 48 hrs; type: functional, cell-based
RPMI-8226 [13] = assay: Potentiation of NC-022-induced sensitization of human RPMI8226 cells to Carfilzomib assessed as cell viability at 10 uM after 48 hrs; type: functional, cell-based
[14] = biological target: T2, Proteasome Macropain subunit MB1 (Homo sapiens) (UniProt P28074); assay: Inhibition of chymotrypsin-like activity of proteasome beta 5 subunit in HEK-293T cell lysates after 1 hr by SDS-PAGE analysis; summary of the method: as §4
T2 sequence (whole entry): T1 sequence (P28074 whole entry)

RPMI-8226 [15] = assay: Sensitization of human RPMI8226 cells to Bortezomib assessed as cell viability at 1 uM after 47 hrs; type: functional, cell-based
Summary of the method: (§5)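 RPMI-8226 grown in RPMI-1640 with 10% FBS, penicillin, streptomycin and plasmocin, 5% CO2. For sensitization, cells exposed to bortezomib for 1 h, then 47 h with the trypsin-site inhibitor (1 µM). Viability by Alamar Blue dye conversion; mean ± SEM of three biological replicates.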

Saccharomyces cerevisiae = assay: Inhibition of caspase-like activity of yeast 20s proteasome beta 1 subunit assessed as hydrolysis of […] fluorogenic substrate at 200 uM after 15 mins by fluorescence spectrophotometry
Summary of the method: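 Yeast 20S core particle (0.10 nM) preincubated 15 min with inhibitor, which stays present during the assay. Substrate ZLLE-amc for caspase-like sites, 250 µM, in 20 mM Tris, 0.01% SDS, pH 7.5. Hydrolysis monitored for 1 h at room temperature (ex 360/em 460 nm).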

RPMI-8226 [16] = assay: Sensitization of human RPMI8226 cells to Carfilzomib assessed as cell viability at 27 uM after 47 hrs; type: functional, cell-based
RPMI-8226 [17] = assay: Sensitization of human RPMI8226 cells to Carfilzomib assessed as cell viability at 1 uM after 47 hrs; type: functional, cell-based
RPMI-8226 [18] = assay: Cytotoxicity against human RPMI8226 cells; type: functional, cell-based; summary of the method: as §5

Proteasome Macropain subunit (Homo sapiens), sequence (P49721 whole entry): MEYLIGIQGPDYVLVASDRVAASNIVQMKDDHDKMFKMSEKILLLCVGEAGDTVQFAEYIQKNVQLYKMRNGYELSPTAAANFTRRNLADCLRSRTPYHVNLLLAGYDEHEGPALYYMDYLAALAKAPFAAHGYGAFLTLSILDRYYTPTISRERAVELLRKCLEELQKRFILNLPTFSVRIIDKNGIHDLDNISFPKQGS

SMILES | Ratio IC50 (Oryctolagus cuniculus) | IC50 [2] [nM] | IC50 [4] [nM] | IC50 [6] [nM] | IC50 [10] [nM] | Ratio IC50 (Homo sapiens) | further results
Cc1c(O)cccc1C(=O)N[C@H](C(=O)N[C@@H](CO)C(=O)N[C@@H](CCCNC(=N)N)C(=O)[C@@]1(C)CO1)C(C)C | 267 | 300 | 80000 | 80000 |  |  | Ratio IC50 [1]: 25; IC50 [3]: > 30000 nM; IC50 [5]: > 30000 nM
Cc1c(O)cccc1C(=O)N[C@H](C(=O)N[C@@H](CO)C(=O)N[C@H](/C=C/S(C)(=O)=O)Cc1ccc(CN)cc1)C(C)C |  |  |  | 21000 |  |  | IC50 [7]: 19300 nM; inhibition (NCI-H929 [8]): inactive
CC1=CC(C)=[N+]2C1=C(CCCCc1cn([C@@H](Cc3ccccc3)C(=O)N[C@@H](Cc3ccc(CN)cc3)C(=O)N[C@@H](CC(C)C)C(=O)N[C@H](/C=C/S(C)(=O)=O)Cc3ccc(CN)cc3)nn1)c1c(C)cc(C)n1[B-]2(F)F |  |  |  |  |  |  | inhibition [9]: inactive
CC(C)C[C@H](NC(=O)[C@H](Cc1ccccc1)N=[N+]=[N-])C(=O)N[C@@H](CC(C)C)C(=O)N[C@H](/C=C/S(C)(=O)=O)Cc1ccc(N)cc1 | 0.36 | 110 | 40 | 23000 | 1100 | 0.73 | 
CC(C)C[C@@H](/C=C/S(C)(=O)=O)NC(=O)[C@H](CC(C)C)NC(=O)[C@H](Cc1ccc(CN)cc1)NC(=O)[C@H](Cc1ccccc1)N=[N+]=[N-] | 0.057 | 180 | 10 |  | 480 | 2.5 | 
CC(C)C[C@@H](/C=C/S(C)(=O)=O)NC(=O)[C@H](CC(C)C)NC(=O)[C@H](Cc1ccc(N)cc1)NC(=O)[C@H](Cc1ccccc1)N=[N+]=[N-] |  | 24000 | < 4 | > 30000 | 93 | 0.034 | 
CC(C)C[C@H](NC(=O)[C@H](Cc1ccc(N)cc1)NC(=O)[C@H](Cc1ccccc1)N=[N+]=[N-])C(=O)N[C@H](/C=C/S(C)(=O)=O)Cc1ccc(CN)cc1 |  | 30 | 3400 | 30000 |  |  | inhibition (NCI-H929 [11]): Active
Cc1c(O)cccc1C(=O)N[C@H](C(=O)N[C@@H](CO)C(=O)N[C@H](/C=C/S(C)(=O)=O)Cc1ccc(N)cc1)C(C)C | < 0.0067 | > 30000 | 200 | > 30000 |  |  | 
CC(C)C[C@H](NC(=O)[C@H](Cc1ccccc1)NC(=O)[C@H](Cc1ccccc1)N=[N+]=[N-])C(=O)N[C@H](/C=C/S(C)(=O)=O)Cc1ccccc1 |  | > 30000 | 1000 | > 30000 | 110 | 0.04 | 
CC(C)C[C@H](NC(=O)[C@H](Cc1ccncc1)NC(=O)[C@H](Cc1ccccc1)N=[N+]=[N-])C(=O)N[C@H](/C=C/S(C)(=O)=O)Cc1ccc(CN)cc1 |  | 12 |  | 30000 |  |  | inhibition (NCI-H929 [8]): Active
CC(C)C[C@H](NC(=O)[C@H](Cc1ccc(CN)cc1)NC(=O)[C@H](Cc1ccccc1)N=[N+]=[N-])C(=O)N[C@H](/C=C/S(C)(=O)=O)Cc1ccncc1 | 9.1 | 45 | 410 | > 30000 | 2400 | 6.5 | 
CC(C)C[C@H](NC(=O)[C@H](Cc1ccc(CN)cc1)NC(=O)[C@H](Cc1ccccc1)N=[N+]=[N-])C(=O)N[C@H](/C=C/S(C)(=O)=O)Cc1ccc(CN)cc1 |  | 6.6 | 8900 |  |  |  | inhibition (NCI-H929 [8]): Active
CCOC(=O)[C@H]1O[C@@H]1C(=O)N[C@@H](CC(C)C)C(=O)NCCC(C)C |  |  |  |  |  |  | Activity (RPMI-8226 [12]): inactive; Activity (RPMI-8226 [13]): inactive
CC(C)C[C@H](NC(=O)[C@H](Cc1ccccc1)N=[N+]=[N-])C(=O)N[C@@H](CC(C)C)C(=O)N[C@H](/C=C/S(C)(=O)=O)CCCCN |  | 740 | 22000 | > 30000 |  |  | 
CC(=O)N[C@@H](CC(C)C)C(=O)N[C@@H](CC(C)C)C(=O)N[C@@H](CCCNC(=N)N)C(=O)[C@@]1(C)CO1 |  | 1000 | > 30000 | > 30000 |  |  | 
CC(C)C[C@H](NC(=O)[C@H](Cc1ccccc1)N=[N+]=[N-])C(=O)N[C@@H](CC(C)C)C(=O)N[C@@H](Cc1ccc(N)cc1)C(=O)[C@@]1(C)CO1 | 0.0056 | 1800 | 10 | > 30000 |  |  | 
CC(=O)N[C@@H](CCCNC(=N)N)C(=O)N[C@@H](CC(C)C)C(=O)N[C@@H](CCCNC(=N)N)C(=O)[C@@]1(C)CO1 |  | 80 | > 30000 | > 30000 |  |  | 
CC1=CC(C)=[N+]2C1=C(CCCCc1cn([C@@H](Cc3ccccc3)C(=O)N[C@@H](CC(C)C)C(=O)N[C@@H](CC(C)C)C(=O)N[C@H](/C=C/S(C)(=O)=O)Cc3ccc(CN)cc3)nn1)c1c(C)cc(C)n1[B-]2(F)F |  |  |  |  |  |  | inhibition [9]: Active; inhibition [14]: Active
CC(C)C[C@H](NC(=O)[C@H](Cc1ccc(CN)cc1)NC(=O)[C@H](Cc1ccccc1)N=[N+]=[N-])C(=O)N[C@H](/C=C/S(C)(=O)=O)Cc1ccc(N)cc1 | 59 | 6.3 | 190 | > 30000 | 630 | 6.3 | 
CC(C)C[C@H](NC(=O)[C@H](Cc1ccccc1)N=[N+]=[N-])C(=O)N[C@@H](CC(C)C)C(=O)N[C@@H](Cc1ccc(CN)cc1)C(=O)[C@@]1(C)CO1 |  | 250 | 2700 | 11000 |  |  | 
CC(C)C[C@@H](/C=C/S(C)(=O)=O)NC(=O)[C@H](CC(C)C)NC(=O)[C@H](Cc1ccncc1)NC(=O)[C@H](Cc1ccccc1)N=[N+]=[N-] | 0.00021 | 24000 | 5 | > 30000 | 160 | 0.029 | 
CC(C)C[C@H](NC(=O)[C@H](Cc1ccccc1)N=[N+]=[N-])C(=O)N[C@@H](CC(C)C)C(=O)N[C@H](/C=C/S(C)(=O)=O)Cc1ccncc1 |  | 420 | < 100 | > 30000 | 1500 |  | 
CC(C)C[C@H](NC(=O)[C@H](Cc1ccccc1)N=[N+]=[N-])C(=O)N[C@@H](CC(C)C)C(=O)N[C@H](/C=C/S(C)(=O)=O)Cc1ccc(CN)cc1 |  |  |  |  |  |  | Activity (RPMI-8226 [15]): Active; inhibition (Saccharomyces cerevisiae): inactive; Activity (RPMI-8226 [16]): Active; inhibition (NCI-H929 [11]): Active; Activity (RPMI-8226 [17]): Active; Activity (RPMI-8226 [18]): inactive
